Measurements pooled from the literature.
Protocols differ between the studies behind these lines.
Target: Tyrosine-protein kinase ZAP-70 (ZAP70, Homo sapiens, UniProt P43403)
One construct used (P43403 1-619): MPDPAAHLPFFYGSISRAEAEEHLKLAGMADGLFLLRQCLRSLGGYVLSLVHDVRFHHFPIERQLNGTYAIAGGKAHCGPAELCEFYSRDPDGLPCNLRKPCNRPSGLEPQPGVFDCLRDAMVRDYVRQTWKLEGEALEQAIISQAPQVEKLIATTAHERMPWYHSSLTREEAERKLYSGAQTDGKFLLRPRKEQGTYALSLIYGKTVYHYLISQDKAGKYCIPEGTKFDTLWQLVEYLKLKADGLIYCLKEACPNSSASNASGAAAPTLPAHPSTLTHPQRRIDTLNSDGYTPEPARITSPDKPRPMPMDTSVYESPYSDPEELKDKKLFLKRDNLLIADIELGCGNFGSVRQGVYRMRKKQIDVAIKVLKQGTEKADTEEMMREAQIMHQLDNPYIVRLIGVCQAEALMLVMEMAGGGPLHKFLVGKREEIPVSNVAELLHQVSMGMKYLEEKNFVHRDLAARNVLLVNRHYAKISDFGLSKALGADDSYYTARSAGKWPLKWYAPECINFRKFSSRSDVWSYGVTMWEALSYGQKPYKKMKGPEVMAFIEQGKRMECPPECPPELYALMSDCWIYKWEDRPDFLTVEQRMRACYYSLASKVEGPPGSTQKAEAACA

SMILES | test | conditions | quantity | result
CC(C)(O)[C@H]1CC[C@H](Nc2ccc3ncc(-c4cccc(C(F)(F)F)c4)n3n2)CC1 | enzyme activity, inhibitor | 1 µM | remaining activity | 93.4%
Cc1ccc(C(=O)Nc2ccc(CN3CCN(C)CC3)c(C(F)(F)F)c2)cc1C#Cc1cnc2cccnn12 | enzyme activity, inhibitor | 23.5 nM | remaining activity | 99%
COc1cc2ncnc(Nc3ccc(F)c(Cl)c3)c2cc1OCCCN1CCOCC1 | cell-free assay | 0.5 µM | remaining signal | 96.5%
COc1cc2ncnc(Nc3ccc(Oc4ccccc4)cc3C)c2cc1OC | enzyme activity, inhibitor | 1 µM | inhibition | 0%
CNCc1ccc(-c2cc(-c3nc(-c4ccc(S(=O)(=O)C(C)C)cc4)cnc3N)on2)cc1 | enzyme activity, inhibitor | 2 µM | inhibition | 0%
Cc1c(NC(=O)c2cc(C(N)=O)nc3cc(F)ccc23)c(C(F)(F)F)nn1Cc1ccc(C(C)(C)C)cc1 | cell-free assay, competition with immobilised ligand | 1 µM | remaining binding | 100%
CCN(CC)c1ccc(C2=NNC(=O)CC2C)cc1[N+](=O)[O-] (stereo not shown) | enzyme activity, inhibitor | 10 µM | remaining activity | 67%
FC(F)(F)Oc1cccc(-c2cnc3ccc(-c4ccncc4)nn23)c1 | enzyme activity, inhibitor, radiometric | 1 µM | activity vs control | 116%
O=C(CSc1nc2nccnc2c(=O)n1CCc1ccccc1)Nc1nccs1 | enzyme activity, inhibitor | 10 µM | inhibition | 14%
Cc1noc([C@H]2C[C@@H](c3ccc(C(F)(F)F)cc3)CN(C(=O)N3CCS(=O)(=O)C3)C2)n1 | cell-free assay, competition with immobilised ligand | 1 µM | remaining binding | 100%
CNC(=O)c1cc(Oc2ccc(NC(=O)Nc3ccc(Cl)c(C(F)(F)F)c3)cc2)ccn1 | enzyme activity, inhibitor | 10 µM | inhibition | -42%
CCN(CC)CCNC(=O)c1c(C)[nH]c(/C=C2\C(=O)Nc3ccc(F)cc32)c1C | enzyme activity, inhibitor | 0.1 µM | remaining activity | 101%
Cc1ccc(C(=O)NCc2ccsc2)cc1C#Cc1cn(C(C)C)c2ncnc(N)c12 | enzyme activity, inhibitor | 1 µM | activity vs control | 89%
Nc1nc(Nc2ccc(S(N)(=O)=O)cc2)nn1C(=O)c1c(F)cccc1F | cell-free assay | 0.5 µM | remaining signal | 94.8%
CCCOc1ccc([C@H]2[C@H](C(=O)O)[C@@H](c3ccc4c(c3)OCO4)CN2CC(=O)Nc2c(CC)cccc2CC)cc1 | cell-free assay, competition with immobilised ligand | 1 µM | remaining binding | 50%
O=C(Nc1cnn(-c2csc(C(=O)NC3COC3)c2)c1)Nc1ccccc1Cl | enzyme activity, inhibitor | 5 µM | remaining activity | 102%

SMILES | test | conditions | quantity | result
CCCOc1ccc(OC)c(F)c1C(=O)c1ccc(C(=O)N[C@@H]2CNC[C@H]2NC(=O)c2ccc3[nH]ncc3c2)cc1 | enzyme activity, inhibitor | 10 µM | remaining activity | 90%
Cc1cc(NC(=O)c2cccc3cc(-c4cccc5[nH]nc(N)c45)ccc23)ccc1F | enzyme activity, inhibitor | 0.1 µM | activity vs control | 109%
COc1cc(Nc2cnc(C#N)c(O[C@H](C)CN(C)C)n2)ncc1-c1cnn(C)c1 | enzyme activity, inhibitor, radiometric | 1 µM | remaining activity | 104%
Cc1[nH]c(/C=C2\C(=O)Nc3ccc(F)cc32)c(C)c1C(=O)N[C@H]1CCN(C(=O)N(C)C)C1 | enzyme activity, inhibitor | 0.1 µM | remaining activity | 105%
NS(=O)(=O)c1cc(NC(=O)Cc2ccccc2)ccc1Oc1cccc(Cl)c1 | cell-free assay, competition with immobilised ligand | 1 µM | remaining binding | 87%
CC(C)(C)c1nc2c(s1)c1nc(N)ncc1c1ccc(NS(=O)(=O)c3c(F)cccc3F)c(F)c12 | enzyme activity, inhibitor, radiometric | 1 µM | remaining activity | 95%
COCCOc1nc(-c2ccc(Cl)nc2)nc2c1CN(C(=O)c1ncn3ccccc13)CC2 | cell-free assay, competition with immobilised ligand | 0.1 µM | remaining binding | 95%
CCN(CC)CCNC(=O)c1c(C)[nH]c(/C=C2\C(=O)Nc3ccc(F)cc32)c1C | enzyme activity, inhibitor | 0.3 µM | inhibition | 2%
CN1CC(Oc2cnc(C#N)cc2-c2ccn3nc(NC(=O)C4CC4)cc3c2)C1 | enzyme activity, inhibitor | 1 µM | inhibition | 8%
Cc1cc(C)c(-n2ccn3nc(-c4cccnc4)cc23)cc1NC(=O)c1cc(C#N)cc(S(F)(F)(F)(F)F)c1 | cell-free assay, competition with immobilised ligand | 0.1 µM | remaining binding | 79.9%
CCOc1cc(-c2nncn2C)ccc1Nc1ncc2cc(C)nc(NCC(C)(C)C)c2n1 | enzyme activity, inhibitor, FRET | 1 µM | inhibition | < 15%
COc1cc(-c2cn(C3CCc4ccccc4N(CC(F)(F)F)C3=O)nn2)ccc1-n1ccc(C)n1 (stereo not shown) | cell-free assay, competition with immobilised ligand | 1 µM | remaining binding | 82%
CCCS(=O)(=O)Nc1ccc(F)c(C(=O)c2c[nH]c3ncc(-c4ccc(Cl)cc4)cc23)c1F | enzyme activity, inhibitor | 1 µM | inhibition | < 10%
C[C@H](c1ccc(F)cc1)N(Cc1cccc(C(=O)O)c1)C(=O)c1cnc2ccccc2c1 | cell-free assay, competition with immobilised ligand | 1 µM | remaining binding | 96%
O=C1NC(=O)c2cc(Nc3ccc(F)cc3)c(Nc3ccc(F)cc3)cc21 | cell-free assay | 0.5 µM | remaining signal | 78.8%
